Test results taken from ChEMBL document CHEMBL4725468, “Identification of 3,5-Dimethylisoxazole Derivatives as BRD4 Inhibitors for the Treatment of Colorectal Cancer” (ACS Med Chem Lett, 2020).
pIC50: −log10 of the molar value. Calls of active or inactive are those of the source. The rule behind the calls is not given here.

Tests used:
MIA PaCa-2 = experiment: Antiproliferation activity against human MIAPaCa2 cells assessed as reduction in cell viability at 2.5 uM incubated for 48 hrs by MTT assay relative to control; type: functional
Procedure, shortened: (§1)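 Single-concentration screen at 2.5 μM against BxPc3 and Mia-capa2 pancreatic cancer cells. Read-out is percent growth inhibition.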

HCT-116 [1] = experiment: Antiproliferation activity against human HCT116 cells assessed as reduction in cell viability at 2 uM incubated for 48 hrs by MTT assay relative to control; type: functional
Procedure, shortened: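 HCT116 colon cancer cells screened at a single 2.0 μM concentration. Read-out is percent growth inhibition.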

BXPC-3 = experiment: Antiproliferation activity against human BxPC3 cells assessed as reduction in cell viability at 2.5 uM incubated for 48 hrs by MTT assay relative to control; type: functional; procedure, shortened: as §1
CT26 [2] = experiment: Antitumor activity against mouse CT26 cells xenografted in C57BL/6 mouse assessed as tumor suppression at 20 mg/kg, ip administered for 14 days and measured every two days relative to control; conditions: C57BL/6, CT26, ip, 336 h, read-out: GI
HCT-116 [3] = experiment: Induction of apoptosis in human HCT116 cells assessed as downregulation of c-myc protein expression at 1 uM incubated for 48 hrs by western blot analysis; type: functional, cell-based
Procedure, shortened: (§2)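 HCT116 cells treated at 1 μM for 48 h. Bcl-2, HEXIM1, BRD4 and c-Myc protein levels were measured by western blot.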

[4] = target: Bromodomain-containing protein 4 (Homo sapiens, UniProt O60885); experiment: Inhibition of BRD4 bromodomain1 (unknown origin) using peptide histone H4 (SGRGACKGGACKGLGAC-KGGAACKRHGSGSK-biotin) as substrate incubated for 15 mins followed by substrate addition measured after 1 hr by alphascreen assay
HCT-116 [5] = experiment: Antiproliferation activity against human HCT116 cells assessed as reduction in cell viability incubated for 48 hrs by MTT assay; type: functional, cell-based; conditions: HCT-116, 48 h
Procedure, shortened: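 HCT116 cells treated across a concentration gradient. IC50 was taken from dose–response curves, reported as mean ± SD of at least three independent experiments.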

HCT-116 [6] = experiment: Antiproliferation activity against human HCT116 cells assessed as reduction in cell viability for 12 days by crystal violet staining based plate clone-forming analysis; type: functional; conditions: dose microM 0.008-0.165, time 12.0 day
Procedure, shortened: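 Plate colony-formation assay in HCT116 cells with 12 days of compound exposure at several concentrations.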

HCT-116 [7] = experiment: Induction of apoptosis in human HCT116 cells assessed as decrease in Bcl2 protein expression level at 1 uM incubated for 48 hrs by western blot analysis; type: functional, cell-based; procedure, shortened: as §2
HCT-116 [8] = experiment: Induction of cell cycle arrest in human HCT116 cells assessed as accumulation at G0/G1 phase at 0.16 uM incubated for 48 hrs by flow cytometry; type: functional, cell-based
Procedure, shortened: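 HCT116 cells exposed to 0.16 μM for 48 h. Cell cycle phase distribution was measured, including the G0/G1 fraction.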

CT26 [9] = experiment: Antitumor activity against […] xenografted in C57BL/6 mouse assessed as tumor suppression at 10 mg/kg, iv administered for 14 days and measured every two days relative to control; type: functional; conditions: C57BL/6, CT26, iv, 336 h, time 14 day, read-out: GI
CT26 [10] = experiment: Anticancer activity against mouse CT26 cells xenografted in C57BL/6 mouse assessed as decrease in […] expression at 20 mg/kg, ip administered for 14 days by hematoxylin staining based immunohistochemical analysis; conditions: time 14.0 day
CT26 [11] = experiment: Anticancer activity against […] xenografted in C57BL/6 mouse assessed as cell morphological changes measured at 20 mg/kg, iv administered for 14 days by hematoxylin staining based immunohistochemical analysis; type: functional, organism-based; conditions: time 14.0 day
HCT-116 [12] = experiment: Induction of apoptosis in human HCT116 cells assessed as upregulation of HEXIM1 protein expression at 1 uM incubated for 48 hrs by western blot analysis; type: functional, cell-based; procedure, shortened: as §2
HCT-116 [13] = experiment: Induction of apoptosis in human HCT116 cells assessed as activation of downstream effector Caspase 3 at 1 uM incubated for 48 hrs by western blot analysis; type: functional, cell-based
[14] = Toxicity in C57BL/6 mouse xenografted with mouse CT26 cells assessed as body weight at 20 mg/kg, ip administered for 14 days and measured every two days; conditions: in vivo, 336 h
CT26 [15] = experiment: Anticancer activity against mouse CT26 cells xenografted in C57BL/6 mouse assessed as decrease in c-myc expression at 20 mg/kg, ip administered for 14 days by hematoxylin staining based immunohistochemical analysis; conditions: time 14.0 day
CT26 [16] = experiment: Antitumor activity against […] xenografted in C57BL/6 mouse assessed as tumor suppression at 13.6 mg/kg, iv administered for 14 days and measured every two days relative to control; type: functional; conditions: C57BL/6, CT26, iv, 336 h, time 14 day, read-out: GI
CT26 [17] = experiment: Anticancer activity against mouse CT26 cells xenografted in C57BL/6 mouse assessed as upregulation in HEXIM1 expression at 20 mg/kg, ip administered for 14 days by hematoxylin staining based immunohistochemical analysis; conditions: time 14.0 day
HCT-116 [18] = experiment: Induction of apoptosis in human HCT116 cells assessed as upregulation of BRD4 expression at 1 uM incubated for 48 hrs by western blot analysis; type: functional, cell-based; procedure, shortened: as §2
CT26 [19] = experiment: Antitumor activity against […] xenografted in C57BL/6 mouse assessed as tumor suppression at 5 mg/kg, iv administered for 14 days and measured every two days relative to control; type: functional; conditions: C57BL/6, CT26, iv, 336 h, time 14 day, read-out: GI

SMILES	Activity (MIA PaCa-2) [%]	Activity (HCT-116 [1]) [%]	Activity (BXPC-3) [%]	pIC50 [4]	pIC50 (HCT-116 [5])	also measured
Cc1noc(C)c1-c1ccc2c(c1)C(c1ccccc1)N(CCCCCCCCCCN1C(=O)N(C)c3ccc(-c4c(C)noc4C)cc3C1c1ccccc1)C(=O)N2C (stereo not drawn)	65.2	48.8	45.2			
Cc1noc(C)c1-c1ccc2c(c1)C(c1ccccc1)NC(=O)N2C (stereo not drawn)	59.1	14	11.2	7.49	5.48	inhibition in vivo at 20 mg/kg (CT26 [2]): 11.5%; Activity (HCT-116 [3]): Active; inhibition (HCT-116 [6]): Active; Activity (HCT-116 [7]): Active; Activity (HCT-116 [8]): Active
Cc1noc(C)c1-c1ccc2c(c1)C(c1ccccc1)N(Cc1cn(CCOCCn3cc(CN4C(=O)N(C)c5ccc(-c6c(C)noc6C)cc5C4c4ccccc4)nn3)nn1)C(=O)N2C (stereo not drawn)	64	49.6	23.2	8.38		
Cc1noc(C)c1-c1ccc2c(c1)C(c1ccccc1)N(Cc1cn(CCOCCn3cc(CN4C(=O)Nc5ccc(-c6c(C)noc6C)cc5C4c4ccccc4)nn3)nn1)C(=O)N2 (stereo not drawn)	54.4	55.6	52.1	> 8.68		
Cc1noc(C)c1-c1ccc2c(c1)C(c1ccccc1)N(CCCCN1C(=O)N(C)c3ccc(-c4c(C)noc4C)cc3C1c1ccccc1)C(=O)N2C (stereo not drawn)	68.2	59.3	46.4	7.89		
Cc1noc(C)c1-c1ccc2c(c1)C(c1ccccc1)N(CCCCCN1C(=O)N(C)c3ccc(-c4c(C)noc4C)cc3C1c1ccccc1)C(=O)N2C (stereo not drawn)	71.3	52	27.9	7.25		
Cc1noc(C)c1-c1ccc2c(c1)C(c1ccccc1)N(CCOCCOCCN1C(=O)N(C)c3ccc(-c4c(C)noc4C)cc3C1c1ccccc1)C(=O)N2C (stereo not drawn)	67.3	43.4	7.1	7.51		
Cc1noc(C)c1-c1ccc2c(c1)C(c1ccccc1)N(Cc1cn(CCOCCOCCOCCn3cc(CN4C(=O)Nc5ccc(-c6c(C)noc6C)cc5C4c4ccccc4)nn3)nn1)C(=O)N2 (stereo not drawn)	66.4	60.4	42.2	> 8.68		
Cc1noc(C)c1-c1ccc2c(c1)C(c1ccccc1)N(Cc1cn(CCCCCCn3cc(CN4C(=O)Nc5ccc(-c6c(C)noc6C)cc5C4c4ccccc4)nn3)nn1)C(=O)N2 (stereo not drawn)	57.2	60.1	37.1	> 8.68		
CCS(=O)(=O)Nc1ccc(Oc2ccc(F)cc2F)c(-c2cn(C)c(=O)c3[nH]ccc23)c1 [MIVEBRESIB]	64.3	69.5	36.8	8.60	6.26	
Cc1noc(C)c1-c1ccc2c(c1)C(c1ccccc1)N(Cc1cn(CCOCCOCCOCCn3cc(CN4C(=O)N(C)c5ccc(-c6c(C)noc6C)cc5C4c4ccccc4)nn3)nn1)C(=O)N2C (stereo not drawn)	68.4	83.6	61.3	8.11	6.79	inhibition in vivo at 10 mg/kg (CT26 [9]): 33.8%; inhibition in vivo at 20 mg/kg (CT26 [2]): 56.1%; Activity (HCT-116 [3]): Active; Activity (CT26 [10]): Active; Activity (CT26 [11]): Active; Activity (HCT-116 [12]): Active; Activity (HCT-116 [13]): Active; Activity [14]: Non-Toxic; Activity (CT26 [15]): Active; inhibition (HCT-116 [6]): Dose-dependent effect; inhibition in vivo at 13.6 mg/kg (CT26 [16]): 11.5%; Activity (HCT-116 [7]): Active; Activity (CT26 [17]): Active; Activity (HCT-116 [8]): Active; Activity (HCT-116 [18]): Active; inhibition in vivo at 5 mg/kg (CT26 [19]): 68%
Cc1sc2c(c1C)C(c1ccc(Cl)cc1)=N[C@@H](CC(=O)OC(C)(C)C)c1nnc(C)n1-2	56.2	23.2	9.1		5.38	
Cc1noc(C)c1-c1ccc2c(c1)C(c1ccccc1)N(CCOCCOCCOCCN1C(=O)N(C)c3ccc(-c4c(C)noc4C)cc3C1c1ccccc1)C(=O)N2C (stereo not drawn)	73.4	35.3	42.1	7.72		
Cc1noc(C)c1-c1ccc2c(c1)C(c1ccccc1)N(CCCCCCN1C(=O)N(C)c3ccc(-c4c(C)noc4C)cc3C1c1ccccc1)C(=O)N2C (stereo not drawn)	70.9	59.7	44	7.38	5.96	
Cc1noc(C)c1-c1ccc2c(c1)C(c1ccccc1)N(Cc1cn(CCn3cc(CN4C(=O)Nc5ccc(-c6c(C)noc6C)cc5C4c4ccccc4)nn3)nn1)C(=O)N2 (stereo not drawn)	62.2	60.3	53	> 8.68		
Cc1noc(C)c1-c1ccc2c(c1)C(c1ccccc1)N(Cc1cn(CCOCCOCCn3cc(CN4C(=O)Nc5ccc(-c6c(C)noc6C)cc5C4c4ccccc4)nn3)nn1)C(=O)N2 (stereo not drawn)	63.2	60.5	21.8	> 8.68		
